Results taken from ChEMBL document CHEMBL1154084, “Preparation and antitubercular activities in vitro and in vivo of novel Schiff bases of isoniazid” (Eur J Med Chem, 2009).
≈ marks a conversion by molar mass, not a printed value.

Assays:
[1] = test system: Mycobacterium tuberculosis; experiment: Antitubercular activity against Mycobacterium tuberculosis H37Rv by broth dilution method; type: functional
[2] = Selectivity index, ratio IC50 for african green monkey Vero cells to MIC for Mycobacterium tuberculosis H37Rv; type: functional
Summary of the method: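 Vero cells exposed 72 h, at up to ten times the MIC, with viability read by a cell proliferation assay. SI is IC50 divided by the MIC against H37Rv; the screening criterion is SI >10.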

[3] = test system: Mycobacterium tuberculosis; experiment: Antitubercular activity against Mycobacterium tuberculosis infected in C57BL/6 mouse assessed reduction in colony forming units per lung at 25 mg/kg administered for 2 days after 24 hrs post-infection measured after 3 days by short course therapy (Rvb=6.51 +/- 0.13 logCFU/lung); type: functional
[4] = Ratio of EC90 for Mycobacterium tuberculosis Erdman to MIC for Mycobacterium tuberculosis H37Rv; type: functional
[5] = test system: Mycobacterium tuberculosis; experiment: Bactericidal activity in Mycobacterium tuberculosis Erdman infected in mouse macrophages assessed as reduction of colony forming units after 7 days; type: functional; settings: 168 h
Summary of the method: (§1)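 CFU read at 7 days against drug-free controls. EC90 is the lowest concentration giving 90% CFU reduction (bacteriostatic); EC99 is the lowest giving 99% (bactericidal).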

[6] = test system: Mycobacterium tuberculosis; experiment: Bacteriostatic activity in Mycobacterium tuberculosis Erdman infected in mouse macrophages assessed as reduction of colony forming units after 7 days; type: functional; settings: 168 h; summary of the method: as §1
[7] = test system: Mycobacterium tuberculosis; experiment: Antitubercular activity against Mycobacterium tuberculosis Erdman by broth dilution method; type: functional
Summary of the method: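 Modified 7H10 broth (no agar or malachite green; pH 6.6) with 10% OADC and 0.05% Tween 80; broth dilution MIC90. Inoculum grown 5 days at 37°C on rotary shaker, diluted to 100 Klett units/mL (about 5 × 10^7 cfu/mL), checked by triplicate 7H10 agar counts after 4 weeks at 37°C. Compounds dissolved in DMSO, diluted in distilled water; isoniazid and PAS as reference standards.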

[8] = test system: Mycobacterium tuberculosis; experiment: Antitubercular activity against Mycobacterium tuberculosis infected in C57BL/6 mouse assessed reduction in colony forming units per lung at 25 mg/kg administered for 2 days after 24 hrs post-infection measured after 3 days by short course therapy (Rvb=6.37 +/- 0.24 logCFU/lung); type: functional
Mus musculus = species on record: Mus musculus; experiment: Toxicity in C57BL/6 mouse assessed as overt toxicity; type: organism-based; settings: in vivo
Summary of the method: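 C57BL/6 mice infected intranasally with approximately one million viable M. tuberculosis organisms. Dosing by gavage at 25 mg/kg body weight (compound in DMSO diluted in distilled water), starting one day post-infection and given for two days. Animals observed for ill effects or overt toxicity until sacrifice by CO2 inhalation three days post-infection. Groups of six mice.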

[9] = test system: Mycobacterium tuberculosis; experiment: Antitubercular activity against Mycobacterium tuberculosis infected in CD1 mouse assessed colony forming units per lung at 25 mg/kg administered 5 days a week for 4 weeks after 1 week post-infection by long course therapy (Rvb=8.80 +/- 0.18 logCFU/lung); type: functional

SMILES | MIC90 [1] [µg/mL] | Ratio [2] | further results
O=C(N/N=C/c1c(Cl)cccc1Cl)c1ccncc1 | < 6.25 |  | 
COc1ccccc1/C=C/C=N/NC(=O)c1ccncc1 | 0.1 (≈ 0.355 µM) |  | 
CCCCCCCCCCCCC/C=N\NC(=O)c1ccncc1 | 0.2 (≈ 0.603 µM) |  | 
CCCC/C=C/C=N/NC(=O)c1ccncc1 | < 6.25 |  | 
CC(/C=N/NC(=O)c1ccncc1)=C\c1ccccc1 | 0.5 (≈ 1.88 µM) | >250 | log10cfu [3]: 5.22
COc1ccc(/C=C/C=N/NC(=O)c2ccncc2)cc1 |  | >50 | 
O=C(N/N=C/c1ccc(Cl)c([N+](=O)[O-])c1)c1ccncc1 | 0.39 (≈ 1.28 µM) | >64 | Ratio [4]: 0.2; EC99 [5]: 0.3 µg/mL; EC90 [6]: 0.078 µg/mL (≈ 0.256 µM)
COc1cc(/C=N/NC(=O)c2ccncc2)cc(I)c1OC | 0.2 (≈ 0.486 µM) | 297 | 
NNC(=O)c1ccncc1 [ISONIAZID] |  |  | MIC [7]: 0.03 µg/mL (≈ 0.219 µM); Ratio [4]: 1; log10cfu [8]: 5.58; log10cfu [3]: 4.96; MIC [1]: 0.03 µg/mL (≈ 0.219 µM); Activity (Mus musculus): Non-toxic; log10cfu [9]: 4.71
CCCCC/C(=N\NC(=O)c1ccncc1)c1ccccc1 | 0.39 (≈ 1.32 µM) | 25 | Ratio [4]: 0.13; EC99 [5]: 0.25 µg/mL; EC90 [6]: 0.05 µg/mL (≈ 0.169 µM)
CCCCOc1ccc(/C=N/NC(=O)c2ccncc2)cc1 | 0.1 (≈ 0.336 µM) | >2000 | 
Nc1ccc(C(=O)O)c(O)c1 [AMINOSALICYLIC ACID] |  |  | MIC [7]: 0.03 µg/mL (≈ 0.196 µM)
CC(C)=CCC/C(C)=C/C=N/NC(=O)c1ccncc1 | 0.1 (≈ 0.369 µM) |  | 
O=C(N/N=C/c1ccc(/C=N/NC(=O)c2ccncc2)cc1)c1ccncc1 | 0.05 (≈ 0.134 µM) | >126 | 
O=C(N/N=C/C=C(c1ccccc1)c1ccccc1)c1ccncc1 |  | 68 | Ratio [4]: 0.28; EC99 [5]: 0.121 µg/mL; EC90 [6]: 0.028 µg/mL (≈ 0.0855 µM)
CC/C=C/C=N/NC(=O)c1ccncc1 | 0.05 (≈ 0.246 µM) | 712 | Ratio [4]: 0.56; EC99 [5]: 0.529 µg/mL; EC90 [6]: 0.028 µg/mL (≈ 0.138 µM)
CC(C)=CCCC(C)C/C=N/NC(=O)c1ccncc1 (stereo not drawn) | 0.2 (≈ 0.732 µM) | >1000 | 
O=C(N/N=C/C=N/NC(=O)c1ccncc1)c1ccncc1 | 0.1 (≈ 0.338 µM) |  | 
COc1cc(/C=N/NC(=O)c2ccncc2)cc(I)c1O | 0.39 (≈ 0.982 µM) | >160 | 
O=C(N/N=C/c1ccccc1OCc1ccccc1)c1ccncc1 |  |  | MIC90 [7]: 0.06 µg/mL (≈ 0.181 µM); log10cfu [8]: 5.49; Activity (Mus musculus): Non-toxic
CCC/C=C/C=N/NC(=O)c1ccncc1 | < 6.25 |  | 
CCCC/C=C(\C=N\NC(=O)c1ccncc1)CCC |  | 1.6 | 

SMILES | MIC90 [1] [µg/mL] | Ratio [2] | further results
CCOC(=O)C/C(Cc1ccccc1)=N/NC(=O)c1ccncc1 | 0.1 (≈ 0.307 µM) | >1250 | Ratio [4]: 0.1; EC99 [5]: 0.211 µg/mL; EC90 [6]: 0.01 µg/mL (≈ 0.0307 µM)
O=C(NN=C1CCCCC1)c1ccncc1 | 0.03 (≈ 0.138 µM) | >40000 | Ratio [4]: 2.7; EC99 [5]: 0.42 µg/mL; EC90 [6]: 0.08 µg/mL (≈ 0.368 µM); log10cfu [9]: 4.65
O=C(N/N=C/c1ccccc1Cl)c1ccncc1 | 0.78 (≈ 3 µM) | >128 | 
CC(C)=NNC(=O)c1ccncc1 | 0.1 (≈ 0.564 µM) | >10000 | 
CCOC(=O)/C(CCc1ccccc1)=N\NC(=O)c1ccncc1 | 0.1 (≈ 0.307 µM) | >1250 | 
CC(C)C/C=C(\C=N\NC(=O)c1ccncc1)C(C)C |  | >10 | log10cfu [3]: 5.49
O=C(N/N=C/c1cccc(Cl)c1Cl)c1ccncc1 | 0.78 (≈ 2.65 µM) | >32 | Ratio [4]: 0.09; EC99 [5]: 0.3 µg/mL; EC90 [6]: 0.071 µg/mL (≈ 0.241 µM)
C/C=C/C=N/NC(=O)c1ccncc1 | < 6.25 |  | 
CCCCCCCCCCCC/C=N\NC(=O)c1ccncc1 | 0.2 (≈ 0.63 µM) | 374 | 
O=C(N/N=C/c1ccc(Br)cc1)c1ccncc1 | 3.13 (≈ 10.3 µM) | 12 | 
CC1C/C(=N/NC(=O)c2ccncc2)CC(C)(C)C1 (stereo not drawn) | < 0.025 | >2000 | Ratio [4]: 2.52; EC99 [5]: 0.15 µg/mL; EC90 [6]: 0.063 µg/mL (≈ 0.243 µM)
O=C(N/N=C/c1ccc(I)cc1)c1ccncc1 | 0.2 (≈ 0.57 µM) | >50 | 
CCOC(=O)C/C(C)=N\NC(=O)c1ccncc1 [ETHYL ACETOACETATE ISONICOTINOYLHYDRAZONE] | 0.2 (≈ 0.802 µM) | >5000 | 
O=C(N/N=C/c1ccccc1[N+](=O)[O-])c1ccncc1 | 0.39 (≈ 1.44 µM) |  | 
O=C(N/N=C/c1ccc(Cl)c(Cl)c1)c1ccncc1 | 0.2 (≈ 0.68 µM) | >50 | Ratio [4]: 0.53; EC99 [5]: 0.596 µg/mL; EC90 [6]: 0.106 µg/mL (≈ 0.36 µM)
CCCCCCOc1ccc(/C=N/NC(=O)c2ccncc2)cc1 |  | 1.5 | 
O=C(N/N=C/c1ccc(F)c(F)c1)c1ccncc1 | 1.56 (≈ 5.97 µM) |  | 
O=C(N/N=C/c1ccccc1)c1ccncc1 [N'-BENZYLIDENE ISONICOTINOHYDRAZIDE] | 0.05 (≈ 0.222 µM) | 4000 | 
CCC/C(CC(=O)OCC)=N/NC(=O)c1ccncc1 [ETHYL BUTYRYL ACETATE ISONICOTINOYLHYDRAZONE] | 0.39 | >2631 | 
O=C(N/N=C/c1ccc(Cl)cc1)c1ccncc1 | 0.2 (≈ 0.77 µM) | >50 | Ratio [4]: 0.2; EC99 [5]: 0.14 µg/mL; EC90 [6]: 0.04 µg/mL (≈ 0.154 µM)
O=C(N/N=C/c1c(F)cccc1F)c1ccncc1 | 0.1 (≈ 0.383 µM) | >1250 | Ratio [4]: 0.37; EC99 [5]: 0.15 µg/mL; EC90 [6]: 0.037 µg/mL (≈ 0.142 µM)
O=C(N/N=C/c1cccc([N+](=O)[O-])c1)c1ccncc1 |  | 8 | 
